Data set [1] in a line: Inhibition of Bacillus subtilis Sfp-PPTase using rhodamine-CoA/BHQ-2-YbbR as substrate preincubated for 15 mins followed by substrate addition by HTS assay.
Data set [2] concerns Bacillus subtilis. Put plainly: Antibacterial activity against Bacillus subtilis HM489 assessed as cellular ATP content after 5 hrs by BacTiter-Glo assay. The format is functional, organism-based. Particulars: HM489, 5 h.
Data set [3] in a line: Inhibition of Bacillus subtilis AcpS-PPTase using rhodamine-CoA/BHQ-2-YbbR as substrate preincubated for 15 mins followed by substrate addition by HTS assay. Put shortly:
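AcpS-PPTase at 100 nM final in 50 mM HEPES-Na pH 7.6, 10 mM MgCl2, 0.01% Nonidet P-40, 0.01% BSA; compound preincubated 15 min at room temperature, then rhodamine-CoA (5 μM final) and BHQ-2-YbbR (12.5 μM final) added. Fluorescence read (525 ex/598 em) at start and after 60 min; difference gives rate.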

The test system of another data set is HepG2. The experiment in a line: Cytotoxicity against human HepG2 cells assessed as cellular ATP content after 48 hrs by CellTiter-Glo assay. It is filed as cell-based. Particulars: HepG2, 48 h. Put shortly:
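HepG2 cells exposed to compound; viability read as cellular ATP by luciferase-coupled CellTiter-Glo.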

Data set [4] deals with T1, L-aminoadipate-semialdehyde dehydrogenase-phosphopantetheinyl transferase (Homo sapiens) (UniProt Q9NRN7).
T1 sequence (whole entry): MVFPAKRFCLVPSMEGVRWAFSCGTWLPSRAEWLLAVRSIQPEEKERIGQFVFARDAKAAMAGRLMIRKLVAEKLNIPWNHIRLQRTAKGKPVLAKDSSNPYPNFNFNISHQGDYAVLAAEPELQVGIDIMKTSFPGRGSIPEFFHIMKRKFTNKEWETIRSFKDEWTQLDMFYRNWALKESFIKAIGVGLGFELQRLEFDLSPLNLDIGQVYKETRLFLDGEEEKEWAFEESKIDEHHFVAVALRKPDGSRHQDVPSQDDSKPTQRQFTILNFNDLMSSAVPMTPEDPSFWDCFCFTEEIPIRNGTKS
The experiment in a line: Inhibition of human PPTase up to 125 uM by gel-based fluorescence assay.

The subject of data set [5] is Bacillus subtilis. Put plainly: Antibacterial activity against Bacillus subtilis 168 assessed as disruption of cell membrane integrity at 10 times MIC after 15 mins by Syto9/propidium iodide staining-based BacLight LIVE/DEAD microscopic analysis. It is filed as functional, organism-based. As to conditions: subsp. subtilis str. 168.
Data set [6] has as its system Bacillus subtilis. The experiment in a line: Antibacterial activity against Bacillus subtilis 168 assessed as growth inhibition after 16 to 20 hrs by resazurin dye-based assay. It is filed as functional. Particulars: subsp. subtilis str. 168. In outline: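 Broth microdilution. Test article from 1 μL DMSO in 50 μL cation-adjusted Mueller Hinton II (bacteria) or RPMI 1640 (fungi), plus ~1×10^3 cfu inoculum in the same medium. Incubated 16–20 h at 30–37 °C (48 h for fungi). MIC scored visually as the first well without growth; resazurin added for imaging.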
(In general: Resazurin is reduced to fluorescent resorufin, in cell work by metabolically active cells.)

Another data set concerns Staphylococcus aureus. Put plainly: Antibacterial activity against Staphylococcus aureus BK2395 in Swiss Webster mouse septicemia model assessed as increase in survival at 50 mg/kg, ip administered 4 to 48 hrs measured 3 times daily for 14 days. The format is functional, organism-based. The arrangement: dose 50 mg/kg.
The test system of the next data set is Liver microsome. The experiment in a line: Drug metabolism in human liver microsomes assessed as GSH adduct formation at 50 uM after 60 mins by LC-MS/MS analysis in presence of NADPH. It is filed as ADME. Particulars: 1 h. For orientation: Liver microsomes are vesicles of endoplasmic reticulum, rich in cytochrome P450 enzymes.

Active and inactive are the calls of the source. The calls are words filed in the database; no cut-off is given here. Bounds are passed on as bounds.

As for `Cc1cc(C)nc(N/C(=N/C#N)N2CCN(c3cccc(C(F)(F)F)c3)CC2)c1`, the 50% inhibitory concentration (IC50) (in general, the concentration that gives 50% inhibition) in data set [1] was no less than 114 µM.
The same measure, in the same setting: the result for `Cc1ccnc(NC(=S)N2CC3CN(c4cccc(C(F)(F)F)c4)CC3C2)c1` (configuration not stated) reads 0.73 µM; that for `Cc1cc(C)nc(NC(=S)N2CCN(c3nnc(C(F)(F)F)s3)CC2)c1`, 1.6 µM.
In turn, `Cc1cc(C)nc(Nc2nnc(N3CCN(c4cccc(C(F)(F)F)c4)CC3)s2)c1` showed an IC50 in [1] of no less than 114 µM.
Same read-out and setting: the result for `Cc1ccnc(NC(=S)N2CCN(c3cccc(N(C)C)c3)CC2)c1` reads 5.8 µM.
Still for that read-out and setting: the result for `Cc1ccnc(NC(=S)NC2CN(c3cccc(C(F)(F)F)c3)C2)c1` reads no less than 114 µM.
The same measure, in the same setting: to `Cc1cc(C)nc(NC(=S)N2CCNCC2)c1` belongs 14.5 µM; to `Cc1cc(C)nc(NC(=S)N2CCN(c3cccc(Cl)c3Cl)CC2)c1`, 1.6 µM.
In [1], `Cc1cc(C)nc(NC(=S)N2CCN(c3ccc(Cl)c(Cl)c3)CC2)c1` gave a half-inhibitory concentration (IC50) of 0.91 µM.
In data set [1], `Cc1cc(C)nc(NC(=S)N2CCN(Cc3cccc(C(F)(F)F)c3)CC2)c1` gave an IC50 of 11.5 µM.
On the same count and under the same terms, the result for `Cc1cc(C)nc(NC(=S)N2CCN(c3ccc(Cl)cc3Cl)CC2)c1` reads 1 µM.
With `Cc1cc(C)nc(NC(=S)N2CCN(c3ccc(C(F)(F)F)cn3)CC2)c1`, the IC50 in the data set with Bacillus subtilis [2] was 13.2 µM; in [3] it was 16.2 µM; with HepG2 it was 15.8 µM.
With `Cc1ccnc(NC(=S)N2CCCN(c3cccc(C(F)(F)F)c3)CC2)c1`, half-maximal inhibition in data set [1] (IC50) required 1.6 µM.
For `Cc1ccnc(NC(=S)N2CCN(C)CC2)c1`, in data set [1], the IC50 is 6.5 µM.
On the same count and under the same terms, to `FC(F)(F)c1cccc(N2CCN(C(=S)Nc3ccccn3)CC2)c1` belongs 0.91 µM; to `Cc1ccnc(NC(=S)N2CCN(c3ccc(C(F)(F)F)cc3)CC2)c1`, 1 µM.
Regarding `Cc1cc(C)nc(NC(=S)N2CCN(c3cc(C#N)cc(C#N)c3)CC2)c1`, in data set [1], the concentration for half-maximal inhibition (IC50) turned out to be 0.65 µM.
Consider `Nc1ncnc2c1ncn2[C@@H]1O[C@H](COP(=O)(O)O)[C@@H](OP(=O)(O)O)[C@H]1O`, for which, in [4], the inhibition result was “Active”.
With `Cc1ccnc(NC(=S)N2CCN(c3ccccc3C(F)(F)F)CC2)c1`, the concentration for half-maximal inhibition (IC50) is 0.61 µM in [1], 9.4 µM with Bacillus subtilis [2], 10.2 µM in [3] and no less than 114 µM in the data set with HepG2.
`Cc1cc(C)nc(NC(=C(C#N)C#N)N2CCN(c3cccc(C(F)(F)F)c3)CC2)c1` displayed an IC50 in data set [1] of no less than 114 µM.
On the same count and under the same terms, the result for `Cc1ccnc(NC(=S)NCCN(C)c2cccc(C(F)(F)F)c2)c1` reads no less than 114 µM; that for `Cc1cc(C)nc(NC(=S)N2CCN(c3cccc(C#N)c3)CC2)c1`, 1.6 µM.
As to `FC(F)(F)c1cccc(N2CCN(C(=S)Nc3ccc4ccccc4n3)CC2)c1`, in data set [1], the IC50 amounted to 1.5 µM.
In the case of `Cc1ccnc(CC(=S)N2CCN(c3cccc(C(F)(F)F)c3)CC2)c1`, in data set [1], half-maximal inhibition (IC50) required 5.76 µM.
Still for that read-out and setting: to `COC(=O)c1ccnc(NC(=S)N2CCN(c3cccc(C(F)(F)F)c3)CC2)c1` belongs 11.5 µM; to `COc1ccnc(NC(=S)N2CCN(c3cccc(C(F)(F)F)c3)CC2)c1`, 1.2 µM.
Regarding `Cc1cc(C)nc(NC(=S)N2CCN(c3ncc(C(F)(F)F)cc3Cl)CC2)c1`, the IC50 in data set [1] was 0.86 µM; with Bacillus subtilis [2] it was 36.2 µM; in data set [3] it was 18.6 µM; with HepG2, 30 µM.
Regarding `FC(F)(F)c1cccc(N2CCN(C(=S)Nc3cc(C(F)(F)F)ccn3)CC2)c1`, the concentration for half-maximal inhibition (IC50) in data set [1] was no less than 114 µM.
Still for that read-out and setting: to `Cc1ccnc(C(=S)N2CCN(c3cccc(C(F)(F)F)c3)CC2)c1` belongs no less than 114 µM.
Turning to `C/N=c1\nc(-c2ccccc2)n(-c2ccccc2)s1`, the inhibition entry in [4] is “Active”.
In data set [1], `Cc1cc(C)nc(NC(=S)N2CCN(c3cc(Cl)c(Cl)c(Cl)c3)CC2)c1` came in with a 50% inhibitory concentration (IC50) of 0.29 µM.
Consider `Cc1ccnc(NC(=S)N2CCN(c3cccc(C(F)(F)F)c3)C2)c1`, for which the IC50 in [1] came out at 0.81 µM.
The same measure, in the same setting: to `Cc1cc(C)nc(NC(=S)N2CCN(S(=O)(=O)c3cccc(C(F)(F)F)c3)CC2)c1` belongs 0.81 µM.
For Cetyltrimethylammonium bromide, the outcome in the data set with Bacillus subtilis [5] was Active. Besides, in the data set with Bacillus subtilis [6], the “growth inhibition (GI)” value was “Active”.
On to `Cc1ccnc(N(C)C(=S)N2CCN(c3cccc(C(F)(F)F)c3)CC2)c1`, for which the half-maximal inhibitory concentration (IC50) in data set [1] was no less than 114 µM.
`Cc1cc(C)nc(NC(=S)N2CCN(c3cccc(S(C)(=O)=O)c3)CC2)c1` came in with a half-inhibitory concentration (IC50) in data set [1] of 2.9 µM.
The same measure, in the same setting: the result for `Cc1cc(C)nc(NC(=S)N2CCN(c3cccc(C(F)(F)F)c3)CC2)c1` reads 0.51 µM.
The compound `Cc1cccc(NC(=S)N2CCN(c3cccc(C(F)(F)F)c3)CC2)c1` showed an IC50 in data set [1] of no less than 114 µM.
The same measure, in the same setting: to `Cc1ccnc(NC(=S)N2CCN(c3cccc(C(F)(F)F)c3)C[C@@H]2C)c1` belongs 11.5 µM.
Regarding `CN[C@H](CC(C)C)C(=O)N[C@H]1C(=O)N[C@@H](CC(N)=O)C(=O)N[C@H]2C(=O)N[C@H]3C(=O)N[C@H](C(=O)N[C@H](C(=O)O)c4cc(O)cc(O)c4-c4cc3ccc4O)[C@H](O)c3ccc(c(Cl)c3)Oc3cc2cc(c3O[C@@H]2O[C@H](CO)[C@@H](O)[C@H](O)[C@H]2O[C@H]2C[C@](C)(N)[C@H](O)[C@H](C)O2)Oc2ccc(cc2Cl)[C@H]1O`, in the data set on Staphylococcus aureus, the result was Active.
The compound `Cc1ccnc(NC(=N)N2CCN(c3cccc(C(F)(F)F)c3)CC2)c1` yielded an IC50 in data set [1] of no less than 114 µM.
Still for that read-out and setting: the result for `COc1cc(OC)cc(N2CCN(C(=S)Nc3cc(C)cc(C)n3)CC2)c1` reads 2 µM.
Consider `Cc1cc(C)nc(NC(=S)N2CCN(c3ccc(Cl)cc3C(F)(F)F)CC2)c1`, for which the Drug metabolism entry in the data set on Liver microsome is “Not Active”. Besides, the IC50 in [1] is 0.58 µM; in the data set on Bacillus subtilis [2], 18.6 µM; in data set [3], 10.2 µM; in the data set with HepG2 it was no less than 114 µM.
For the compound `Cc1cc(C)nc(NC(=S)N2CCN(c3cc(Cl)cc(Cl)c3)CC2)c1`, the half-inhibitory concentration (IC50) in data set [1] stood at 0.85 µM.
In data set [1], `FC(F)(F)c1cccc(N2CCN(C(=S)Nc3ccncc3)CC2)c1` came in with an IC50 of no less than 114 µM.
With `O=C(N[C@H](CO)[C@H](O)c1ccc([N+](=O)[O-])cc1)C(Cl)Cl`, in the data set on Bacillus subtilis [5], the result was inactive. Besides, the “growth inhibition (GI)” value in the data set on Bacillus subtilis [6] was “Active”.
Take `Cc1ccnc(NC(=S)NCCNc2cccc(C(F)(F)F)c2)c1`: the half-inhibitory concentration (IC50) in [1] was no less than 114 µM.
Turning to `Cc1ccnc(NC(=S)NC2CCN(c3cccc(C(F)(F)F)c3)CC2)c1`, the half-maximal inhibitory concentration (IC50) in data set [1] was no less than 114 µM.
For the compound `Cc1ccnc(NC(=S)N2CCC(Nc3cccc(C(F)(F)F)c3)CC2)c1`, the half-maximal inhibitory concentration (IC50) was 0.81 µM in [1], 13.2 µM in the data set on Bacillus subtilis [2], 12.9 µM in data set [3] and no less than 114 µM in the data set with HepG2.
In [1], `Cc1cc(C)nc(NC(=S)N2CCN(c3cc(C(F)(F)F)cc(C(F)(F)F)c3)CC2)c1` had an IC50 of 0.51 µM.
As to `FC(F)(F)c1cccc(N2CCN(C(=S)Nc3ccc4cccnc4n3)CC2)c1`, in data set [1], it took 1 µM to reach half-maximal inhibition (IC50).
Regarding `Cc1cc(C)cc(N2CCN(C(=S)Nc3cc(C)cc(C)n3)CC2)c1`, in data set [1], the IC50 came to 1.6 µM.
Take `COc1cccc(NC(=S)N2CCN(c3cccc(C(F)(F)F)c3)CC2)n1`: the IC50 in data set [1] is 1.5 µM.
`Cc1ccnc(NC(=S)Nc2cccc(C(F)(F)F)c2)c1` gave an IC50 in [1] of 22.9 µM.
Consider `Cc1ccnc(NC(=O)N2CCN(c3cccc(C(F)(F)F)c3)CC2)c1`, for which the IC50 in [1] was no less than 114 µM; with Bacillus subtilis [2], no less than 114 µM; in data set [3], no less than 114 µM; in the data set on HepG2 it was 7 µM.
Turning to `Cc1cc(C)nc(NC(=S)N2CCN(c3cc(F)cc(F)c3)CC2)c1`, in data set [1], the IC50 was found to be 1.3 µM.
On the same count and under the same terms, the result for `Cc1cc(C)nc(NC(=S)N2CCN(c3ccc(Cl)c(Cl)c3Cl)CC2)c1` reads 0.73 µM.

The values above are taken from ChEMBL document CHEMBL3124880, “4-(3-Chloro-5-(trifluoromethyl)pyridin-2-yl)-N-(4-methoxypyridin-2-yl)piperazine-1-carbothioamide (ML267), a potent inhibitor of bacterial phosphopantetheinyl transferase that attenuates secondary metabolism and thwarts bacterial growth” (J Med Chem, 2014).
